Series [1] in a line: Antioxidant activity assessed as trolox equivalents of ABTS radical scavenging activity at pH 7.4 by spectrophotometry. The class given is functional. In short, it runs like this:
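TEAC run at pH 7.4; activity reported as mM equivalents of Trolox.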

Series [2] is described as follows: Relative antioxidant activity assessed as resorcinol equivalents of hydroperoxyl scavenging activity at acidic pH by BR oscillating reaction method. The format is ADME. The method, boiled down:
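Briggs–Rauscher oscillating reaction: hydrogen peroxide, acidic iodate, malonic acid and Mn(II) catalyst at about pH 2, with hydroperoxyl radicals as the key intermediates.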

For series [3], the system named is Liver microsomes. Put plainly: Drug metabolism in human liver microsomes assessed as monooxygenated metabolite after 1.9 mins by UHPLC-MS/MS analysis. The class given is ADME, Microsome. Conditions: 114 s; call rule not given here. In short, it runs like this: (§1)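 Microsomal incubations as for stability (1 mg/mL human liver microsomes, NADPH, 37 °C). Metabolites analysed by UHPLC-MS/MS with a 4.5 min gradient at 0.2 mL/min, recording product ion scans over m/z 100–300.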
(Microsomes from liver hold many membrane-bound enzymes, among them those of drug oxidation.)

Series [4] in a line: Half life in human liver microsomes at 1 uM after 1 to 60 mins by UHPLC-MS/MS analysis. The format is ADME, Microsome.
For series [5], the target named is T1, Aromatase (Homo sapiens, UniProt P11511).
T1 sequence (P11511 whole entry): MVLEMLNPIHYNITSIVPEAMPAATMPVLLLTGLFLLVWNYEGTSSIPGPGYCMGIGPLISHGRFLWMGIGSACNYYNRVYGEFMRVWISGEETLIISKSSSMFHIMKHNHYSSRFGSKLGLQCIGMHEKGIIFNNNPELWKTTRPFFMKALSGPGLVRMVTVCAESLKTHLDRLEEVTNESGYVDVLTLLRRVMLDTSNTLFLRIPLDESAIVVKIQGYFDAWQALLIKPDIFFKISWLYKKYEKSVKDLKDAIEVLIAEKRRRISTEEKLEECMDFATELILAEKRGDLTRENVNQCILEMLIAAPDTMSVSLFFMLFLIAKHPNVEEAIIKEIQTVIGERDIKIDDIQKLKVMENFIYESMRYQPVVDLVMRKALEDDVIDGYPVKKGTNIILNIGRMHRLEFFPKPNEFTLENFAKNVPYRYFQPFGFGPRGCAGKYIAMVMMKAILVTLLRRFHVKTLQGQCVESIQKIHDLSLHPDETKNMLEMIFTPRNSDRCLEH
Put plainly: Inhibition of aromatase (unknown origin) using dibenzylfluorscein as substrate incubated with NADP+ for 10 mins prior to substrate addition measured after 30 mins by fluorescence assay.

The target of series [6] is T1, Aromatase. The experiment in a line: Inhibition of aromatase (unknown origin) using dibenzylfluorscein as substrate incubated with NADP+ for 10 mins prior to substrate addition at 50 uM measured after 30 mins by fluorescence assay. The following applies: 0.5 h. In short, it runs like this: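 Compounds preincubated 10 min at 37 °C with an NADPH-regenerating system (2.6 mM NADP+, 7.6 mM glucose 6-phosphate, 0.8 U/mL G6PDH, 13.9 mM MgCl2, 1 mg/mL albumin; 50 mM K phosphate, pH 7.4). CYP19 enzyme with […] was added for 30 min at 37 °C. The reaction was stopped with 2 N NaOH and held 24 h at 37 °C, then fluorescence read at ex 485/em 530 nm.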

Series [7] deals with NAD(P)H dehydrogenase [quinone] 1 (Mus musculus) (UniProt Q64669). The experiment in a line: Induction of quinone reductase-1 activity in mouse Hepa-1c1c7 cells expressing TAOc1BPrcI mutant assessed as induction ratio at 50 uM by MTT assay relative to DMSO control. The class given is cell-based. A general note: Formazan colour is commonly taken as a measure of viable cells.

The target is the same in series [8]. Put plainly: Induction of quinone reductase-1 activity in mouse Hepa-1c1c7 cells expressing BPrc1 mutant assessed as induction ratio at 50 uM by MTT assay relative to DMSO control. The format is cell-based.
The target is the same in series [9]. Put plainly: Induction of quinone reductase-1 activity in mouse Hepa-1c1c7 cells assessed as concentration required to double induction activity by MTT assay. The format is cell-based. The method, boiled down: (§2)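 Hepa 1c1c7 murine hepatoma cells incubated with compounds at […]. Cells were permeabilized with digitonin and QR1 activity measured by MTT reduction to formazan at 595 nm, with a parallel crystal violet protein assay. IR is specific activity versus DMSO control; CD is the concentration doubling activity, determined only where IR >2. Two independent experiments in triplicate.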

The target is the same in series [10]. Put plainly: Induction of quinone reductase-1 activity in mouse Hepa-1c1c7 cells assessed as induction ratio at 50 uM by MTT assay relative to DMSO-treated control. The class given is cell-based. The method, boiled down: as §2
The target of series [11] is T2, Nitric oxide synthase, inducible (Mus musculus) (UniProt P29477).
T2 sequence (whole entry): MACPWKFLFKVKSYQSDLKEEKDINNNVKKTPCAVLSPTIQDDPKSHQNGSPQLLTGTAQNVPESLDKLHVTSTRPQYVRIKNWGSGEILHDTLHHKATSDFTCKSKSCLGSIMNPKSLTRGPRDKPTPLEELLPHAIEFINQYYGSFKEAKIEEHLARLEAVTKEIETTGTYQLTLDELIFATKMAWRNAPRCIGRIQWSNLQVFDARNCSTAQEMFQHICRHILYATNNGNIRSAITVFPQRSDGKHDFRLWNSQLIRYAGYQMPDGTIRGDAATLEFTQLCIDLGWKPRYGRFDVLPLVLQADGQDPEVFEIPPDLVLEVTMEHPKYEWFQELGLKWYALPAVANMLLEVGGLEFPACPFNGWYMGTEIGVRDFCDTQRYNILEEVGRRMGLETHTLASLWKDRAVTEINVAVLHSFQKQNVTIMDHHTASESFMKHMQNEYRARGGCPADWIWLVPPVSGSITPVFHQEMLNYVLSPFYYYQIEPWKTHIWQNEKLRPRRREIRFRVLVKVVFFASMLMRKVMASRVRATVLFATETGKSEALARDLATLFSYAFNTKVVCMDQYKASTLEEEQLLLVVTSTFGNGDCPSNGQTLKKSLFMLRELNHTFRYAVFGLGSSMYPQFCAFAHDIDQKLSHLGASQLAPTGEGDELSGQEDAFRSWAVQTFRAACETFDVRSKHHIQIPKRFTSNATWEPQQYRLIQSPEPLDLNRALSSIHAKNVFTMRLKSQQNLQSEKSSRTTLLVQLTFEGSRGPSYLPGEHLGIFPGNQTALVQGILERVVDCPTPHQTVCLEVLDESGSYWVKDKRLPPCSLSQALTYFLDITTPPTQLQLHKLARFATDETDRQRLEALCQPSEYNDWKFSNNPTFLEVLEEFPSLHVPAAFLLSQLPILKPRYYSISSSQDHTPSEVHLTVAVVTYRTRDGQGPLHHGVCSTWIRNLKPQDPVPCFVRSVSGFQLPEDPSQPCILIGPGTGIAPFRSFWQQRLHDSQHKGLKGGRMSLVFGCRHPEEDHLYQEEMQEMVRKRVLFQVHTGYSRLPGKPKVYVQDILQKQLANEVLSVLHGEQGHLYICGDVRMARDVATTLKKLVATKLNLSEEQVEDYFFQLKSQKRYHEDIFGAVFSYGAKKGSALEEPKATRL
The experiment in a line: (§3) Inhibition of iNOS-mediated NO production in mouse RAW264.7 cells by Griess assay. The class given is cell-based. The method, boiled down:
(§4)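 RAW 264.7 cells, 1×10^5 per well, held 24 h at 37 °C under 5% CO2. Nitrite in the medium was measured with Griess reagent (sulfanilamide/N-(1-naphthyl)ethylenediamine in H3PO4) at 540 nm against a sodium nitrite standard curve.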
In general terms: Griess reagent forms a coloured azo dye with nitrite.

Series [12] addresses T3, Nitric oxide synthase, inducible (Mus musculus, UniProt P29477).
T3 sequence (P29477 whole entry): T2 sequence (whole entry)
The series is described as §3. The class given is cell-based. The method, boiled down:
as §4

Series [13] in a line: Cytotoxicity against mouse RAW264.7 cells assessed as cell survival at 50 uM after 15 mins by SRB assay. The following applies: read-out: Survival. The format is cell-based. The method, boiled down:
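RAW 264.7 cells were seeded at 1×10^5 per well and held 24 h at 37 °C in 5% CO2. They were then pretreated 15 min with serially diluted compound, followed by LPS (or no LPS) for a further 20 h. Medium was taken for the Griess assay, and cells were fixed with 10% TCA and stained with 0.4% SRB in 1% acetic acid. Bound dye was dissolved in 10 mM Tris and read at 515 nm. Survival is relative to LPS-treated control; two experiments in duplicate.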

The target of series [14] is T2, Nitric oxide synthase, inducible (Mus musculus). Put plainly: Inhibition of iNOS-mediated NO production in mouse RAW264.7 cells at 50 uM by Griess assay. The class given is cell-based.
Series [15] concerns HEK293. The experiment in a line: Cytotoxicity against human HEK293 cells assessed as reduction in cell survival. The class given is cell-based. In short, it runs like this: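 Same 293/NFkB-Luc cells under the NFkB assay conditions; cytotoxic IC50 taken as the concentration giving 50% cell survival.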
A short description of series [16]: Inhibition of TNFalpha-induced nuclear factor-kappa-B activation in human HEK293 cells at by luciferase reporter gene assay. The format is cell-based. In short, it runs like this: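 Stably transfected 293/NFkB-Luc cells seeded at 20 × 10^3 per well in DMEM with 10% FBS, penicillin/streptomycin and 2 mM L-glutamine for 48 h. Medium was then replaced and cells were given compounds in DMSO plus TNF-α 2 ng/mL (0.14 nM) for 6 h. Cells were lysed and luciferase luminescence read; IC50 is the concentration halving TNF-α-activated activity; […]. Mean ± SD of two experiments in duplicate.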

Series [17] is described as follows: Cytotoxicity against human HEK293 cells assessed as cell survival at 50 uM. The format is cell-based. The following applies: read-out: Survival.
For series [18], the system named is HEK293. The experiment in a line: Inhibition of TNFalpha-induced nuclear factor-kappa-B activation in human HEK293 cells at 50 uM by luciferase reporter gene assay. The format is cell-based.
Series [19] concerns Radical scavenging activity. The experiment in a line: Antioxidant activity in non-aqueous medium assessed as trolox equivalents of DPPH radical scavenging activity by spectrophotometry. The class given is functional. In short, it runs like this:
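DPPH radical decolorization by hydrogen-donating scavengers in MeOH or EtOH. Some values could not be determined where the compound's solution colour resembled the DPPH reagent, or where % inhibition versus concentration was not linear.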

The next series concerns RAW264.7. Put plainly: Cytotoxicity against mouse RAW264.7 cells assessed as cell survival after 20 hrs by SRB assay. The following applies: for inhibition (INH): mouse, raw264.7, 20 h.
The subject of series [20] is Liver microsomes. The experiment in a line: Drug metabolism in human liver microsomes assessed as monooxygenated metabolite by UHPLC-MS/MS analysis. The class given is ADME, Microsome. The method, boiled down:
as §1

NAD(P)H dehydrogenase [quinone] 1 (Mus musculus), sequence (Q64669 whole entry): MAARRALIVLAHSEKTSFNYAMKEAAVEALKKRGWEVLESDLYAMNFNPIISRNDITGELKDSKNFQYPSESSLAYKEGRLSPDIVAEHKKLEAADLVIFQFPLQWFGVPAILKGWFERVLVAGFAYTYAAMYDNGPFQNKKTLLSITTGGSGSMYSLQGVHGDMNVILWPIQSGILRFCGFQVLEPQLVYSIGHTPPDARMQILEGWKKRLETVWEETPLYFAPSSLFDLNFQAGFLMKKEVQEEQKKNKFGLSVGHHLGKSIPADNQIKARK

`O=c1c(O)c(-c2ccc(O)c(O)c2)oc2cc(O)cc(O)c12`: the Activity in [1] is 3.1 µM.

In the case of `O=c1c(-c2ccc(O)cc2)coc2c([C@@H]3O[C@H](CO)[C@@H](O)[C@H](O)[C@H]3O)c(O)ccc12` [PUERARIN], the Activity in [2] came out at 0.192 µM.

Take `Oc1cc(O)c2c(c1)O[C@@H](c1ccc(O)c(O)c1)[C@H](O)C2` [(-)-CATECHIN]: the Activity in series [2] worked out at 2.2 µM.

Usually half-life stands for the time in which the quantity being followed falls by half. A lower half-life goes with fast loss. By IC50 is commonly meant the point on the concentration scale where inhibition reaches its midpoint. One may read the inhibition as how much of the control response was suppressed. As to `Oc1ccc(O)c(-c2cn3ccsc3n2)c1`, the Drug metabolism entry in the series on Liver microsomes [3] is listed as “Active”. The same compound yielded a half-life at 1 µM in series [4] of 5.9 min. Moreover, the IC50 against Aromatase [5] stood at 2.6 µM; in [12], 6.4 µM; in the series with HEK293 [15] it was 46.5 µM; in [16] it was 2.24 µM; in the series on RAW264.7 (Mus musculus, RAW264.7, 20 h), 11.6 µM. Also, the inhibition at 50 µM at Aromatase [6] is 98.6%. For the same compound, the Ratio amounted to 0.3 in series [7], 0.9 in series [8] and 3.8 in series [10]. Moreover, in series [9], the CD came to 12.1 µM. Also, the inhibition result in series [11] is “Dose-dependent effect”; in [14] it was 97.7%; with HEK293 [18] it was 91%. The viability at 0.25 h, 50 µM in [13] worked out at 48.2%. Further, the viability at 50 µM in [17] amounted to 43.6%. Further, the figures for the Activity in series [19], in series [1] and in [2] were 0.71 µM, 1.29 µM and 1.032 µM, respectively. Besides, in the series with RAW264.7, the “inhibition (INH)” value was “Dose-dependent effect”.

The compound `Cc1ccc(S(=O)(=O)N[C@@H](Cc2ccccc2)C(=O)CCl)cc1` [TPCK] showed a half-inhibitory concentration (IC50) in series [16] of 3.8 µM.

As to `CC(C)NCC(O)COc1cccc2ccccc12` (stereo unspecified) [PROPRANOLOL], the half-life at 1 µM in [4] turned out to be 20.8 min.

On to `Cc1cn2cc(-c3ccc(O)c(O)c3O)nc2s1`, for which, in the series on Liver microsomes [20], the Drug metabolism entry is reported as “Active”. For the same compound, the half-life at 1 µM in series [4] was 11.2 min. The half-inhibitory concentration (IC50) at Aromatase [5] worked out at 3.2 µM; in series [12] it was 6.8 µM; in the series on HEK293 [15], 21.2 µM; in series [16], 0.53 µM. The compound also returned an inhibition at 50 µM at Aromatase [6] of 99.6%. The Ratio in [7] came out at 0.2; in series [8], 1.2; in series [10] it was 2.03. Also, the CD in series [9] came out at 24.6 µM. Besides, the inhibition entry in [11] was “Dose-dependent effect”; in series [14], 98.8%; in the series with HEK293 [18], 97.5%. Moreover, the viability at 0.25 h, 50 µM in series [13] amounted to 52.3%. Also, in series [17], the viability at 50 µM was determined as 34.3%. The Activity in series [19] was determined as 1.38 µM; in series [1], 3.06 µM; in series [2] it was 0.14 µM. Moreover, the “inhibition (INH)” value in the series on RAW264.7 was “Dose-dependent effect”.
